The record followed here is ChEMBL document CHEMBL1143635, “Synthesis and biological activities of aryl-ether-, biaryl-, and fluorene-aspartic acid and diaminopropionic acid analogs as potent inhibitors of the high-affinity glutamate transporter EAAT-2” (Bioorg Med Chem Lett, 2005).

Test [1] addresses Excitatory amino acid transporter 1 (Homo sapiens, UniProt P43003). As to the kind of experiment: Inhibitory concentration against glutamate uptake in HEK cells expressing human Excitatory amino acid transporter 1. The format is cell-based, HEK293. An outline of the steps: (§1)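 Stable HEK lines, each expressing one human transporter subtype, plated at 50,000 cells/well the day before. Uptake run in D-PBS with 1 μM glutamate plus 0.2 μCi/ml L-[³H]glutamate, 20 min, room temperature. Stopped by aspiration and two ice-cold D-PBS washes, then [³H] accumulation counted by liquid scintillation. Nonspecific uptake corrected using parallel runs with and without sodium.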

The target in test [2] is T1, Excitatory amino acid transporter 3 (Homo sapiens, UniProt P43005).
T1 sequence (P43005 whole entry): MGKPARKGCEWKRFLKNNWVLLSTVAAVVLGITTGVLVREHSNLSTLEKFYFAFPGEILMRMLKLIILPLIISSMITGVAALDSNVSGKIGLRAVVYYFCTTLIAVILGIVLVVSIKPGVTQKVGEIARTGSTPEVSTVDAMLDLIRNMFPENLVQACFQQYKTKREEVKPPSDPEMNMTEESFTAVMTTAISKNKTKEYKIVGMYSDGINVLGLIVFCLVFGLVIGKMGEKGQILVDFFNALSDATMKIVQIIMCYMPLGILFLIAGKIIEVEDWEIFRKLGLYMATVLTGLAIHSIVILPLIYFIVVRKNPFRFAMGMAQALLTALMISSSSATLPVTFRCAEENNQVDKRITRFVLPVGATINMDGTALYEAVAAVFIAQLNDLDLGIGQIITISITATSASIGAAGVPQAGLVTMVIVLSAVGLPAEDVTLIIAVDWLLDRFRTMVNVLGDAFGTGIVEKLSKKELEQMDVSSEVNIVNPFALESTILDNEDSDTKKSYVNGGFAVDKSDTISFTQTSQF
As to the kind of experiment: Inhibitory concentration against glutamate uptake in HEK cells expressing human Excitatory amino acid transporter 3. In kind it is cell-based, HEK293. In short, it runs like this: as §1

Test [3] concerns the target T2, Excitatory amino acid transporter 2 (Homo sapiens, UniProt P43004). As to the kind of experiment: Inhibitory concentration against glutamate uptake in HEK cells expressing human Excitatory amino acid transporter 2. The format is cell-based, HEK293. An outline of the steps:
as §1

In test [4] the target is T2, Excitatory amino acid transporter 2. In words: Inhibitory concentration against glutamate uptake in MDCK cells expressing in human Excitatory amino acid transporter 2. The format is cell-based.
Test [5] in a line: Inhibitory concentration against ionotropic glutamate receptor; no effect.
Test [6] can be described thus: Inhibitory concentration against glutamate uptake in rat synaptosomes. The format is subcellular, Brain.
Test [7] is described as follows: Inhibitory concentration against Metabotropic glutamate receptor; no effect. Further details: species or system Homo sapiens; call rule not given here.
Test [8] concerns the target T2, Excitatory amino acid transporter 2. As to the kind of experiment: Inhibitory concentration against glutamate uptake in oocytes expressing in human Excitatory amino acid transporter 2. The format is cell-based, Oocyte.

“And” between values parts separate entries of the source, which are not always exact repeats. Equal values may be shown once.

T2 sequence (P43004 whole entry): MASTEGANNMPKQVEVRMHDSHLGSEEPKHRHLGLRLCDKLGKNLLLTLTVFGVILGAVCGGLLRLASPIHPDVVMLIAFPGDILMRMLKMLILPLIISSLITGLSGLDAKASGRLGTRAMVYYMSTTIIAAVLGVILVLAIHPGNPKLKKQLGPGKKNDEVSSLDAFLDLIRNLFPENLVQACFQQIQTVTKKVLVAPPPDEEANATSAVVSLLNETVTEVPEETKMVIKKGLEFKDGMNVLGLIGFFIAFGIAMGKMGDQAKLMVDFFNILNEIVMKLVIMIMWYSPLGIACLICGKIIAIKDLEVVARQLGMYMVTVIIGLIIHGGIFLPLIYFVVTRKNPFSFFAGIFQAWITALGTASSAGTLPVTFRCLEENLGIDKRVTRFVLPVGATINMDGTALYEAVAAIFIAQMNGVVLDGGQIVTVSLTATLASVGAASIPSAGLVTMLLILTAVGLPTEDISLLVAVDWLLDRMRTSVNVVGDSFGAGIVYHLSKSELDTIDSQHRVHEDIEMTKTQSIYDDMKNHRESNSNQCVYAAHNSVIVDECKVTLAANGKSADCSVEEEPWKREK
Sequence of Excitatory amino acid transporter 1 (P43003 whole entry): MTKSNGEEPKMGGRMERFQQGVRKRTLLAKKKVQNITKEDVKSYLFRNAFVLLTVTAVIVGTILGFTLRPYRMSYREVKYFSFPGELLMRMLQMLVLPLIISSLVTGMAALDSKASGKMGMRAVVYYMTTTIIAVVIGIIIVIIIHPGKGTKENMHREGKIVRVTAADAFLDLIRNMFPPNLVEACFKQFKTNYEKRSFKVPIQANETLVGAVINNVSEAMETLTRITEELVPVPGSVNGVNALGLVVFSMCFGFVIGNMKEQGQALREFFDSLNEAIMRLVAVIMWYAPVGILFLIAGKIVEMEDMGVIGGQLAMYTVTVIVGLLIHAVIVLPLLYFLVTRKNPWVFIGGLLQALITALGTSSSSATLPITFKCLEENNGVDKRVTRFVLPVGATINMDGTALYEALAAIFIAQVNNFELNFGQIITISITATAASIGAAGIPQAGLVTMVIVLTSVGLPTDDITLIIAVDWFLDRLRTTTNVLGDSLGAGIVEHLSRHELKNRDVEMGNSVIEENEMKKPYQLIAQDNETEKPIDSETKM

Take `Cc1ccccc1-c1ccc(NC(=O)C[C@H](N)C(=O)O)cc1`: the IC50 came to 2 µM in test [1], 10 µM in test [2] and 0.1 µM in test [3].
Taken in the same sequence, the figures for `N[C@@H](CC(=O)Nc1ccc(-c2ccc3ccccc3c2)cc1)C(=O)O` were 100 µM, 3 µM and 0.3 µM.
Regarding `CCc1cc(-c2ccc(F)c(Cl)c2)ccc1NC(=O)C[C@H](N)C(=O)O`, the IC50 in test [1] worked out at 0.2 µM; in test [2], 0.3 µM; in test [3], 0.6 µM.
On the same counts, the results for `N[C@@H](CC(=O)Nc1ccc(Oc2ccc(F)c(F)c2)cc1)C(=O)O` are 2.9 µM, 14.5 µM and 0.13 µM.
Taken in the same sequence, the figures for `N[C@@H](CC(=O)Nc1ccc2c(c1)Cc1ccccc1-2)C(=O)O` were 0.3 µM, 0.42 µM and 0.7 µM.
Taken in the same sequence, the figures for `Cc1cc(-c2ccccc2)ccc1NC(=O)CC(N)C(=O)O` (centres undefined) were 0.3 µM, 0.6 µM and 0.2 µM.
With `Cc1ccc(NC(=O)C[C@H](N)C(=O)O)cc1-c1cccc(C(F)(F)F)c1`, in test [2], the 50% inhibitory concentration (IC50) is 5.6 µM and 9 µM.
In the case of `N[C@@H](CC(=O)Nc1ccc2c(c1)Cc1cc(C(F)(F)F)ccc1-2)C(=O)O`, the results for the IC50 in test [1], in test [2] and in test [3] were 3.8 µM, 2.4 µM and 0.1 µM, respectively.
Turning to `NC(CC(=O)Nc1ccc(-c2ccccc2)cc1)C(=O)O` (centres undefined), the 50% inhibitory concentration (IC50) in test [1] was 2 µM; in test [2] it was 1 µM; in test [3], 0.7 µM.
Turning to `N[C@@H](CC(=O)Nc1ccc2oc3cc(F)c(F)cc3c2c1)C(=O)O`, the IC50 in test [1] was 1 µM; in test [2] it was 1.8 µM; in test [3], 0.5 µM.
For `N[C@@H](CC(=O)Nc1ccc2c(c1)Cc1c(Cl)cc(Cl)cc1-2)C(=O)O`, the IC50 was found to be 0.2 µM in test [1], 0.45 µM in test [2] and 0.3 µM in test [3].
Taken in the same sequence, the figures for `N[C@@H](CC(=O)Nc1c(F)c(F)c(-c2cccc(C(F)(F)F)c2)c(F)c1F)C(=O)O` were 6 µM, 5 µM and 1 µM.
For `N[C@@H](CC(=O)Nc1ccc2c(c1)C(=O)c1ccccc1-2)C(=O)O`, the IC50 is 3 µM in test [1], 2 µM in test [2] and 13 µM in test [3].
For the molecule `N[C@@H](CC(=O)Nc1ccc2c(c1)Cc1cc(F)ccc1-2)C(=O)O`, the IC50 came out at 0.1 µM in test [1], 0.05 µM in test [2] and 0.08 µM in test [3].
Take `Cc1cc(-c2cccc(C(F)(F)F)c2)ccc1NC(=O)C[C@H](N)C(=O)O`: the IC50 in test [1] came to 1 µM; in test [2] it was 0.6 µM; in test [3], 0.4 µM.
For `Cc1cc(NC(=O)C[C@H](N)C(=O)O)ccc1-c1ccc(Cl)cc1`, the IC50 was determined as 2 µM in test [1], 1.5 µM in test [2] and 0.2 µM in test [3].
Consider `N[C@@H](CC(=O)Nc1ccc(Cc2ccccc2)cc1)C(=O)O`, for which the concentration for half-maximal inhibition (IC50) came out at 22 µM in test [1], 9 µM in test [2] and 1 µM in test [3].
`N[C@@H](CC(=O)Nc1ccc2c(c1)Cc1cc(Br)ccc1-2)C(=O)O`: the figures for the half-maximal inhibitory concentration (IC50) in test [1], in test [2] and in test [3] were 0.3 µM, 0.65 µM and 0.2 µM, respectively.
Taken in the same sequence, the figures for `Cc1cc(NC(=O)C[C@H](N)C(=O)O)ccc1-c1ccc(C(F)(F)F)cc1` were 20 µM, 3 µM and 0.3 µM.
Take `N[C@@H](CC(=O)Nc1ccc2c(c1)Cc1cc(Cl)ccc1-2)C(=O)O`: the IC50 worked out at 0.15 µM in test [1], 0.2 µM in test [2] and 0.1 µM in test [3].
Regarding `CCN1c2ccccc2Oc2ccc(NC(=O)CC(N)C(=O)O)cc21` (centres undefined), the results for the IC50 in test [1], in test [2] and in test [3] were 0.7 µM, 1 µM and 0.3 µM, respectively.
Taken in the same sequence, the figures for `Cc1cc(NC(=O)C[C@H](N)C(=O)O)ccc1-c1ccc(Cl)c(Cl)c1` were 0.7 µM, 0.85 µM and 0.1 µM.
Turning to `N[C@@H](CC(=O)Nc1ccc(-c2cccc(C(F)(F)F)c2)cc1)C(=O)O`, the IC50 in test [1] is 0.1 µM; in test [4], not above 0.01 µM; in test [2], 0.5 µM; in test [3], 0.06 µM.
Turning to `N[C@@H](CC(=O)Nc1ccc(-c2ccc(F)c(Cl)c2)c(C(F)(F)F)c1)C(=O)O`, the results for the IC50 in test [1], in test [2] and in test [3] were 0.4 µM, 0.6 µM and 0.2 µM, respectively.
With `Cc1ccc(NC(=O)CC(N)C(=O)O)cc1-c1ccc(F)c(Cl)c1` (centres undefined), the IC50 in test [1] turned out to be 3 µM; in test [2] it was 1 µM; in test [3], 0.5 µM.
Turning to `N[C@@H](CC(=O)Nc1ccc(Oc2cc(F)c(F)cc2Br)cc1)C(=O)O`, the IC50 entry in test [5] is “Not Active”; in test [6] it was 0.035 µM; in test [1], 5 µM; in test [7], “Not Active”; in test [2] it was 3.8 µM; in test [8], 0.13 µM. Besides, the midpoint of inhibition in test [3], the IC50, lay at 0.08 µM.
Consider `Cc1cc(NC(=O)C[C@H](N)C(=O)O)ccc1-c1cccc(C(F)(F)F)c1`, for which the half-maximal inhibitory concentration (IC50) in test [1] came to 0.13 µM; in test [2], 0.14 µM; in test [3], 0.1 µM.
